# Source: PubChem BioAssay
# CHO parental Ca: counter-screen for OX1R antagonists: effect in parental CHO cells; parental CHO-K1, ATP-induced calcium, Fluo-8 fluorescence; inhibition, % at 5.6 µM; 330,000 tested, 0.63% active; AID 463079;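 active = inhibition above that plate's mean sample inhibition plus 3 SD, cut at about 26% in these data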;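 note: 0% = ATP-challenged DMSO wells and 100% = DMSO wells without ATP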
#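 Material: parental CHO cells / Compound: single nominal dose of 5.6 µM per compound / Signal: Fluo-8 fluorescence / Replicates: singlicate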
# CHO-K1 Ca ag: counter-screen for M1 agonists: effect in parental CHO-K1 cells | Fluo-8 calcium fluorescence; scaled to maximal ATP response, vehicle zero | activation, % at 3 µM | 360,000 tested, 0.48% active; in the data active = activation above about 15%;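 note: untransfected CHO-K1 host cells lacking M1 receptor as counterscreen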
# M1 PAM parental: counter-screen for M1 PAMs: effect in parental CHO-K1 cells. ATP EC20, Fluo-8 calcium fluorescence; 0% at ATP EC20, 100% at ATP max. activation, % at 3 µM. 360,000 tested, 0.02% active;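 active = activation above the run cutoff, the mean activation of all test compounds plus 3 SD, cut at about 40% in these data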;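 note: peak over basal fluorescence ratio in a 140 s read after ATP addition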
# OX1R antag-1: human HCRTR1 antagonism. O43613. CHO/OX1R cells, Fluo-8 calcium fluorescence, orexin A. inhibition, % at 5 µM. 330,000 tested, 0.43% active;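 active = inhibition above its plate's threshold, mean inhibition of all tested compounds on the plate plus 3 SD, cut at about 37% in these data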;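 note: 0% = orexin A challenge wells and 100% = SB-334867-A antagonist wells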
# Target sequence (O43613 whole entry, looked up): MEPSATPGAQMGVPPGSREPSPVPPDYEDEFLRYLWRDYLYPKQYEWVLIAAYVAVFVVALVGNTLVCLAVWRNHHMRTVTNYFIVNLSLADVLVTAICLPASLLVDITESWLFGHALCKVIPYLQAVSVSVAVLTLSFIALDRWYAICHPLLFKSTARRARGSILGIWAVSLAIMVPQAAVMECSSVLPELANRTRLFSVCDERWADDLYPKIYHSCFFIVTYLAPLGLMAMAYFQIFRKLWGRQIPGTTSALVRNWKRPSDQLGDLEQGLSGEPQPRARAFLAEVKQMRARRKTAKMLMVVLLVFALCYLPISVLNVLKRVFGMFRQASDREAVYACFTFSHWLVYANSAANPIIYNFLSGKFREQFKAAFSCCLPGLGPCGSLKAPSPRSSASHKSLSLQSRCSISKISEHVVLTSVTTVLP
# OX1R antag-2: OX1R (human) antagonism; O43613; OX1R-expressing cells, FRET antagonist read-out; inhibition, % at 6.6 µM; 330,000 tested, 1.8% active; AID 485270; in the data active = inhibition mostly above about 38%, no sharp cut-off; inactive = mostly below about 40%;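 note: 0% = agonist challenge alone and 100% = reference antagonist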
# CHO-K1 Ca antag: nonselective inhibitor or artifact in parental CHO-K1 cells; ATP-induced calcium, Fluo-8 fluorescence; inhibition, % at 3 µM; 360,000 tested, 0.6% active; AID 602250;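 active = inhibition above a per-plate cutoff, the plate's mean sample inhibition plus 3 SD, cut at about 24% in these data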;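 note: 0% = DMSO plus EC80 ATP and 100% = DMSO alone without ATP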
# * marks the source's active call; other numbers are inactive results; . = no result shown. In the library only some 2.9% were active in any assay of this set; here they are far more common.
SMILES,CHO parental Ca,CHO-K1 Ca ag,M1 PAM parental,OX1R antag-1,OX1R antag-2,CHO-K1 Ca antag
O=C(NC1CCCCC1)NS(=O)(=O)c1ccc2c(c1)CCC2,.,0,-1,.,.,-7
Cc1ccccc1S(=O)(=O)N1[C@@H](c2ccc(Br)cc2)C(C(=O)O)=CC[C@H]1c1ccc(Cl)cc1,-12,0,12,7,34,-10
CCCNC(=O)NC(=O)CN1C(=O)NC(C)(c2ccc3ccccc3c2)C1=O (stereo unspecified),-2,1,2,-4,9,-1
CCOc1cccc(=O)c2c(C)n(Cc3ccccc3)c(C)c12,-15,23*,3,-22,14,13
COCCNC(=O)Cn1nc(Cc2ccncc2)c2ccccc2c1=O,-6,0,-10,-5,3,9
O=C(Nc1ccc(Cl)cc1)c1cc(Br)ccc1OCC(=O)N1CCOCC1,-7,1,-2,-5,8,3
CC(=O)Nc1ccc(CN2C(=O)C(C)(C)ON=C2c2ccc(C(F)(F)F)cc2)cc1,.,0,-10,.,.,37*
Cc1ccc([C@@H]2CC=C(C(=O)O)[C@H](c3ccc(Cl)cc3)N2S(=O)(=O)c2ccccc2C)cc1,-6,1,16,33,49*,-12
O=C(NN=C1CCCC1)c1cc(-c2ccc(F)cc2)nc2ccccc12,-28,1,29,-36,13,-15
CC(SCC(=O)Nc1ccccc1)c1nc2ccccc2c(=O)[nH]1 (stereo unspecified),-15,1,24,-11,12,-11
CCOc1ccccc1C(=O)Nc1cc(C(=O)NCC(C)C)ccc1Cl,-2,.,.,-16,48*,.
O=S1(=O)CC(N2CCN(Cc3ccccc3F)CC2)CN1Cc1cn(Cc2ccc(C(F)(F)F)cc2)nn1 (stereo unspecified),.,8,-14,.,.,-2
O=C(NC1CCSc2ccccc21)c1cccc(Cl)c1 (stereo unspecified),-16,0,16,-16,17,-8
CSc1cccc(NC(=O)Nc2ccc(Cl)cc2)c1,81*,12,-3,49*,51*,26*
Cc1cccn2c(=O)c(/C=N/O)c(N3CCOCC3)nc12,-8,3,5,-4,20,1
CN(Cc1ccccc1)S(=O)(=O)c1ccc(N2CCCC2=O)cc1,-7,16*,1,8,0,23
Brc1cnc2nc[nH]c2c1,-19,1,4,-1,7,-10
Cn1c(=O)[nH]c(N)c(Br)c1=O,.,1,4,.,.,-10
CCOc1ccc(NC(=O)CN(C)C(=O)CSCc2c(C)noc2C)cc1OCC,-11,1,-12,-14,7,1
COc1cccc2c1C1COC3C4CC(C(=O)O)C(C(C2)N13)N4C (stereo unspecified),.,1,13,.,.,-13
COc1ccc(NS(=O)(=O)c2ccc(C(=O)N3CCC(C)CC3)cc2)cc1,3,31*,-11,21,9,-5
COc1cccc(NC(=O)C2CCN(S(=O)(=O)c3ccc(N4CCCC4=O)cc3)CC2)c1,.,13,0,.,.,-8
Cc1cc(C)c2c(N)c(C(=O)N/N=C/c3cccnc3)sc2n1,-8,0,2,-19,47*,1
CN(CC(=O)Nc1ccccc1C(F)(F)F)C(=O)C1CCN(C(=O)c2ccc(Cl)cc2)CC1,-29,0,-10,-21,10,1
CC1(c2ccc(Cl)cc2)NC(=O)N(CC(=O)NC2CCCCC2)C1=O (stereo unspecified),-17,1,26,14,5,-18
COc1ccc(CCNC(=O)c2ccccc2NC(=O)C2=C(C)OCCS2)c(OC)c1,-8,4,1,-10,64*,-5
COC(=O)c1c(C)oc(C)c1S(=O)(=O)N(C)C1CCCCC1,-16,0,1,-29,9,-12
COc1ccccc1Oc1ccc2c(c1)C(=O)N(c1cccc3ncccc13)C2=O,.,11,1,.,.,24*
